Activity calls are given as the source filed them. The rule behind the calls is not given here.
Legend:
[1] = biological target: T1, Fatty-acid amide hydrolase 1 (Rattus norvegicus) (UniProt P97612); test: Ratio of Kinact to Ki for histidine6-tagged rat FAAH
T1 sequence (whole entry): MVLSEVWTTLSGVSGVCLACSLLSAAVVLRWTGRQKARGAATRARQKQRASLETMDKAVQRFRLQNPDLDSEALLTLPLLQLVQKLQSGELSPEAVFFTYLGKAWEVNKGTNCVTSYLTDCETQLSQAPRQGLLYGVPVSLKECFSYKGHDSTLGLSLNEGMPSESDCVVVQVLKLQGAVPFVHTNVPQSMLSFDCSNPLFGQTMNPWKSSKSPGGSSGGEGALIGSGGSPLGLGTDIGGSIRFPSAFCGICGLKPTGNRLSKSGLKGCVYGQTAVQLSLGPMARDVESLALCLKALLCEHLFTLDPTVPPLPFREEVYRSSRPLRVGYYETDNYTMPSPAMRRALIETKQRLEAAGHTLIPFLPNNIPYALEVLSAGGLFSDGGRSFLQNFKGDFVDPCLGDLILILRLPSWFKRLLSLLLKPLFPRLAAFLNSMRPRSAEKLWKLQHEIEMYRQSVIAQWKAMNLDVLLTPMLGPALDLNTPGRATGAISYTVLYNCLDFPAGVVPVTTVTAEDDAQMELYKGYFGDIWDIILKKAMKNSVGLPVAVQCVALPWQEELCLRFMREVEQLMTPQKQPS
Summary of the method: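 Rat FAAH construct: aa 30–579, N-terminal transmembrane-deleted, N-terminal His6 tag, E. coli-expressed and purified to >95% purity. Activity read by a GDH-coupled enzyme assay in 384-well plates. Second-order kinact/Ki was derived from the linear slope of kobs versus [I], correcting with (1+[S]/Km).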

[2] = biological target: T2, Fatty-acid amide hydrolase 1 (Homo sapiens) (UniProt O00519); test: Ratio of Kinact to Ki for histidine6-tagged human FAAH
T2 sequence (whole entry): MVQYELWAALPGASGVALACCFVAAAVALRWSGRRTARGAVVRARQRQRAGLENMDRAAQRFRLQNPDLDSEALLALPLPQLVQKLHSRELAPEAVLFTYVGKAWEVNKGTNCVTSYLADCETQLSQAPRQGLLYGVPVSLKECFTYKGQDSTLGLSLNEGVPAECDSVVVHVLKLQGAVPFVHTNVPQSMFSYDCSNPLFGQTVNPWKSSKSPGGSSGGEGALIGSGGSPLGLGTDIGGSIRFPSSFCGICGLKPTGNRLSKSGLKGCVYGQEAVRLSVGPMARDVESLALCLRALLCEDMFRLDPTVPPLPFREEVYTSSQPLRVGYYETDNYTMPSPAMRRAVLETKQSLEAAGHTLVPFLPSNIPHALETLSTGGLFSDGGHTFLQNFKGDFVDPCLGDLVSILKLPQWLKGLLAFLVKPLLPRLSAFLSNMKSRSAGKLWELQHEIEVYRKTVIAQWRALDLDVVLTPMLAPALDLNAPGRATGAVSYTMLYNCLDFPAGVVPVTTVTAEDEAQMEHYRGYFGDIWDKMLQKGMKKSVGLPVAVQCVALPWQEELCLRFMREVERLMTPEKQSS
Summary of the method: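 Human FAAH construct: aa 32–579, N-terminal transmembrane-deleted, N-terminal His6 tag, expressed in E. coli and purified to >95% by SDS–PAGE. Potency measured as kinact/Ki in a GDH-coupled FAAH assay in 384-well format. kobs was plotted against [I]; kinact/Ki came from the slope kinact/[Ki(1+[S]/Km)].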

[3] = biological target: T2, Fatty-acid amide hydrolase 1 (Homo sapiens); test: Inhibition of histidine6-tagged FAAH from human liver proteomes at 10 to 100 uM
Summary of the method: (§1)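 Competitive activity-based protein profiling with FP probe labeling of serine hydrolases. Proteomes used: soluble mouse liver, mouse kidney, human liver and human heart, plus human brain membrane. Compounds tested at 100 μM, reference at 10 and 100 μM. Inhibited bands were read by gel; FAAH and off-target labeling were judged by band loss.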

[4] = biological target: T2, Fatty-acid amide hydrolase 1 (Homo sapiens); test: Inhibition of histidine6-tagged FAAH from human brain proteomes at 10 to 100 uM; summary of the method: as §1
[5] = biological target: T3, Fatty-acid amide hydrolase 1 (Mus musculus) (UniProt O08914); test: Inhibition of histidine6-tagged FAAH from mouse liver proteomes at 10 to 100 uM; summary of the method: as §1
T3 sequence (whole entry): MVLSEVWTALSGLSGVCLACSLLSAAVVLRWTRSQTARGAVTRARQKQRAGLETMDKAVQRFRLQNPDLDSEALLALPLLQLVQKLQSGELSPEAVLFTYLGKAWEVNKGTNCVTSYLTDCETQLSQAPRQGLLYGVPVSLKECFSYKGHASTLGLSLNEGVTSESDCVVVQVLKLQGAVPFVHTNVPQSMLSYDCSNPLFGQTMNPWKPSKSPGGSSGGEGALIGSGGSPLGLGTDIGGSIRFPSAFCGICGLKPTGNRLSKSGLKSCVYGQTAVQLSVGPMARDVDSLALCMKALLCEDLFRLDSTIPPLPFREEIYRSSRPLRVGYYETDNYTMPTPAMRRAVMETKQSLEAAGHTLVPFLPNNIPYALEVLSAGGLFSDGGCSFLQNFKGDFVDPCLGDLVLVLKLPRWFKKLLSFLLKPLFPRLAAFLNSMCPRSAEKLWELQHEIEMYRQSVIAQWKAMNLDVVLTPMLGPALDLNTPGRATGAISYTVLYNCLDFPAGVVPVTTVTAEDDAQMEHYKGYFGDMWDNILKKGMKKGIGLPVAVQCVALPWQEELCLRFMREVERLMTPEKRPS

[6] = biological target: T3, Fatty-acid amide hydrolase 1 (Mus musculus); test: Inhibition of histidine6-tagged FAAH from mouse kidney proteomes at 10 to 100 uM; format: tissue-based; summary of the method: as §1
[7] = biological target: T2, Fatty-acid amide hydrolase 1 (Homo sapiens); test: Inhibition of histidine6-tagged FAAH from human heart proteomes at 10 to 100 uM; summary of the method: as §1

Structure (SMILES) | Ratio [1] | Ratio [2] | further results
Cc1c(CN2CCN(C(=O)Nc3ccc(N(C)C)nc3)CC2)sc2ccccc12 | 1080 M⁻¹ s⁻¹ | 2400 M⁻¹ s⁻¹ | 
Cc1c(CN2CCN(C(=O)NCCO)CC2)sc2ccccc12 | < 10 M⁻¹ s⁻¹ | 42 M⁻¹ s⁻¹ | 
CCc1c(CC2CCN(C(=O)Nc3cccnc3)CC2)sc2ccc(F)cc12 | 1140 M⁻¹ s⁻¹ | 2290 M⁻¹ s⁻¹ | 
Cc1c(CN2CCN(C(=O)Nc3cccnc3)CC2)sc2ccc(Cl)cc12 | 1130 M⁻¹ s⁻¹ | 2820 M⁻¹ s⁻¹ | 
Cc1ccc2sc(CN3CCN(C(=O)Nc4cccnc4)CC3)c(C)c2c1 | 557 M⁻¹ s⁻¹ | 2640 M⁻¹ s⁻¹ | 
Cc1c(CN2CCN(C(=O)Nc3ccc(Br)nc3)CC2)sc2ccccc12 | 157 M⁻¹ s⁻¹ | 70 M⁻¹ s⁻¹ | 
Cc1c(CN2CCN(C(=O)Nc3ccc(C(F)(F)F)nc3)CC2)sc2ccccc12 | < 10 M⁻¹ s⁻¹ | 42 M⁻¹ s⁻¹ | 
CCCCNC(=O)N1CCN(Cc2sc3ccccc3c2C)CC1 | 13 M⁻¹ s⁻¹ | 44 M⁻¹ s⁻¹ | 
CNc1ccc(NC(=O)N2CCN(Cc3sc4ccccc4c3C)CC2)cn1 | 635 M⁻¹ s⁻¹ | 1000 M⁻¹ s⁻¹ | 
Cc1c(CN2CCN(C(=O)Nc3cccnc3)CC2)sc2ccc(F)cc12 | 779 M⁻¹ s⁻¹ | 3130 M⁻¹ s⁻¹ | 
Cc1c(CC2CCN(C(=O)Nc3cccnc3)CC2)sc2cccc(F)c12 | 1550 M⁻¹ s⁻¹ | 4150 M⁻¹ s⁻¹ | 
Cc1ccc(NC(=O)N2CCN(Cc3sc4cccc(F)c4c3C)CC2)cn1 | 758 M⁻¹ s⁻¹ | 1980 M⁻¹ s⁻¹ | 
Cc1ccc2sc(CC3CCN(C(=O)Nc4cccnc4)CC3)c(C)c2c1 | 482 M⁻¹ s⁻¹ | 3020 M⁻¹ s⁻¹ | 
CCc1c(CC2CCN(C(=O)Nc3cccnc3)CC2)sc2ccccc12 | 1010 M⁻¹ s⁻¹ | 1670 M⁻¹ s⁻¹ | 
CCc1c(CN2CCN(C(=O)Nc3cccnc3)CC2)sc2ccccc12 | 774 M⁻¹ s⁻¹ | 1400 M⁻¹ s⁻¹ | 
Cc1c(C(=O)C2CCN(C(=O)Nc3cccnc3)CC2)sc2ccccc12 | 1230 M⁻¹ s⁻¹ | 3600 M⁻¹ s⁻¹ | 
Cc1c(CN2CCN(C(=O)NC(C)C)CC2)sc2ccccc12 | < 10 M⁻¹ s⁻¹ | 70 M⁻¹ s⁻¹ | 
C=C(c1sc2ccccc2c1C)C1CCN(C(=O)Nc2cccnc2)CC1 | 991 M⁻¹ s⁻¹ | 5440 M⁻¹ s⁻¹ | 
CCNc1ccc(NC(=O)N2CCN(Cc3sc4ccccc4c3C)CC2)cn1 | 191 M⁻¹ s⁻¹ | 924 M⁻¹ s⁻¹ | 
O=C(Nc1cccnc1)N1CCN(Cc2cc3ccccc3s2)CC1 | 174 M⁻¹ s⁻¹ | 695 M⁻¹ s⁻¹ | 
Cc1ccc2c(Cl)c(CN3CCN(C(=O)Nc4ccc(C)nc4)CC3)sc2c1 | 14 M⁻¹ s⁻¹ | 73 M⁻¹ s⁻¹ | 
Cc1c(C(C)C2CCN(C(=O)Nc3cccnc3)CC2)sc2ccccc12 (racemic) | 48 M⁻¹ s⁻¹ | 114 M⁻¹ s⁻¹ | 
Cc1c(CN2CCN(C(=O)Nc3ccccc3)CC2)sc2ccccc12 | 762 M⁻¹ s⁻¹ | 1920 M⁻¹ s⁻¹ | 
CCOc1ccc2c(C)c(CN3CCN(C(=O)Nc4cccnc4)CC3)sc2c1 | < 10 M⁻¹ s⁻¹ | 14 M⁻¹ s⁻¹ | 
Cc1c(CN2CCN(C(=O)Nc3cccnc3)CC2)sc2cccc(F)c12 | 1200 M⁻¹ s⁻¹ | 3320 M⁻¹ s⁻¹ | 
NC(=O)c1cccc(-c2cccc(OC(=O)NC3CCCCC3)c2)c1 |  |  | inhibition [3]: Active; inhibition [4]: Active; inhibition [5]: Active; inhibition [6]: Active; inhibition [7]: Active
COc1ccc2sc(CN3CCN(C(=O)Nc4cccnc4)CC3)c(C)c2c1 | 500 M⁻¹ s⁻¹ | 1380 M⁻¹ s⁻¹ | 

Structure (SMILES) | Ratio [1] | Ratio [2] | further results
Cc1ccc2sc(CN3CCN(C(=O)Nc4ccc(C)nc4)CC3)c(C)c2c1 | 183 M⁻¹ s⁻¹ | 1170 M⁻¹ s⁻¹ | 
CC(=O)Nc1ccc(NC(=O)N2CCN(Cc3sc4ccccc4c3C)CC2)cn1 | < 10 M⁻¹ s⁻¹ | < 10 M⁻¹ s⁻¹ | 
COc1ccc2c(C)c(CN3CCN(C(=O)Nc4cccnc4)CC3)sc2c1 | 113 M⁻¹ s⁻¹ | 73 M⁻¹ s⁻¹ | 
Cc1c(CN2CCN(C(=O)Nc3ccc(N)nc3)CC2)sc2ccccc12 | 762 M⁻¹ s⁻¹ | 1920 M⁻¹ s⁻¹ | 
Cc1c(C(O)C2CCN(C(=O)Nc3cccnc3)CC2)sc2ccccc12 (racemic) | 79 M⁻¹ s⁻¹ | 200 M⁻¹ s⁻¹ | 
Cc1c(C(C)C2CCN(C(=O)Nc3cccnc3)CC2)sc2ccccc12 (stereo in doubt; 17-E1) | < 10 M⁻¹ s⁻¹ | 34 M⁻¹ s⁻¹ | 
Cc1c(CN2CCN(C(=O)Nc3ccc(-c4ccccc4)nc3)CC2)sc2ccccc12 | 1220 M⁻¹ s⁻¹ | < 10 M⁻¹ s⁻¹ | 
Cc1c(CN2CCN(C(=O)Nc3cccnc3)CC2)sc2ccccc12 | 1080 M⁻¹ s⁻¹ | 2400 M⁻¹ s⁻¹ | 
CCc1c(CN2CCN(C(=O)Nc3cccnc3)CC2)sc2ccc(F)cc12 | 617 M⁻¹ s⁻¹ | 1810 M⁻¹ s⁻¹ | 
CNC(=O)CNC(=O)N1CCN(Cc2sc3ccccc3c2C)CC1 | < 10 M⁻¹ s⁻¹ | < 10 M⁻¹ s⁻¹ | 
Cc1c(CN2CCN(C(=O)NCc3ccccc3)CC2)sc2ccccc12 | < 10 M⁻¹ s⁻¹ | < 10 M⁻¹ s⁻¹ | 
Cc1c(CN2CCN(C(=O)Nc3cccnn3)CC2)sc2ccccc12 | 191 M⁻¹ s⁻¹ | 924 M⁻¹ s⁻¹ | 
Cc1ccc(NC(=O)N2CCN(Cc3sc4ccc(F)cc4c3C)CC2)cn1 | 260 M⁻¹ s⁻¹ | 1870 M⁻¹ s⁻¹ | 
Cc1c(CC2CCN(C(=O)Nc3cccnc3)CC2)sc2ccc(F)cc12 | 729 M⁻¹ s⁻¹ | 4470 M⁻¹ s⁻¹ | inhibition [3]: Active; inhibition [4]: Active; inhibition [5]: Active; inhibition [6]: Active; inhibition [7]: Active
Cc1c(C(C)C2CCN(C(=O)Nc3cccnc3)CC2)sc2ccccc12 (stereo in doubt; 17-E2) | 110 M⁻¹ s⁻¹ | 617 M⁻¹ s⁻¹ | 
Cc1noc(NC(=O)N2CCN(Cc3sc4ccccc4c3C)CC2)c1C | 1430 M⁻¹ s⁻¹ | 1560 M⁻¹ s⁻¹ | 
Cc1c(CN2CCN(C(=O)Nc3ccc(Cl)nc3)CC2)sc2ccccc12 | 242 M⁻¹ s⁻¹ | < 10 M⁻¹ s⁻¹ | 
Cc1c(CC2CCN(C(=O)Nc3cccnc3)CC2)sc2ccccc12 | 2610 M⁻¹ s⁻¹ | 5130 M⁻¹ s⁻¹ | 
Cc1ccc(NC(=O)N2CCN(Cc3sc4ccccc4c3Cl)CC2)cn1 | 133 M⁻¹ s⁻¹ | 900 M⁻¹ s⁻¹ | 
Cc1c(CN2CCN(C(=O)NC3CCCCC3)CC2)sc2ccccc12 | < 10 M⁻¹ s⁻¹ | < 10 M⁻¹ s⁻¹ | 
Cc1c(CN2CCN(C(=O)Nc3ccc(Oc4cccnc4)nc3)CC2)sc2ccccc12 | < 10 M⁻¹ s⁻¹ | < 10 M⁻¹ s⁻¹ | 
Cc1cnc(NC(=O)N2CCN(Cc3sc4ccccc4c3C)CC2)s1 | < 10 M⁻¹ s⁻¹ | < 10 M⁻¹ s⁻¹ | 
Cc1c(CN2CCN(C(=O)NC(C)(C)C)CC2)sc2ccccc12 | < 10 M⁻¹ s⁻¹ | < 10 M⁻¹ s⁻¹ | 
Cc1c(CN2CCN(C(=O)Nc3ccccn3)CC2)sc2ccccc12 | 635 M⁻¹ s⁻¹ | 1000 M⁻¹ s⁻¹ | 
CCN(CC)c1ccc(NC(=O)N2CCN(Cc3sc4ccccc4c3C)CC2)cn1 | 1430 M⁻¹ s⁻¹ | 1560 M⁻¹ s⁻¹ | 
Cc1c(CN2CCN(C(=O)Nc3cccnc3)CC2)sc2ccc(C(F)(F)F)cc12 | 219 M⁻¹ s⁻¹ | 1390 M⁻¹ s⁻¹ | 

Source: ChEMBL document CHEMBL1152917, “Benzothiophene piperazine and piperidine urea inhibitors of fatty acid amide hydrolase (FAAH)” (2009)
